# High-throughput results (PubChem BioAssay)
# KCNK3 block: human KCNK3 channel inhibition, primary screen; O14649; hit rate 0.84% among 340,000; CHO-KCNK3 thallium flux, FluxOR fluorescence; stronger effect = lower value; B-score at 10 µM; AID 602410;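 active means B-score under library mean minus 4 SD, starting fluorescence ratio at most library mean plus 5 SD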;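 further: more negative B-score means stronger inhibition of thallium flux through KCNK3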
# Kir21 block: Kir2.1 (mouse) channel inhibition | B-score at 10 µM | P35561 | hit rate 0.85% among 310,000 | HEK293-Kir2.1, FluxOR thallium flux fluorescence; stronger effect = lower value | AID 1672;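 active means fluorescence ratio B-score at or below minus 3 SD of library scores, with starting-brightness B-score within 2 SD, cut at about -4.2 in these data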;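 further: channel flux triggered by added potassium and thallium sulfate stimulus; B-score of peak minus minimum fluorescence over baseline after thallium stimulus; more negative B-score means stronger Kir2.1 block with less thallium influx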
# KCNQ1 pot: human KCNQ1 channel potentiation or activation. P51787. CHO-K1 KCNQ1, thallium flux FluxOR fluorescence; stronger effect = higher value. B-score at 10 µM. hit rate 0.35% among 310,000;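 active means fluorescence ratio B-score, a plate-corrected score, at least three library SD, with initial intensity B-score within 5 SD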
#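 Material: CHO-K1 cells stably expressing KCNQ1. Medium: assay buffer for compound exposure, DMSO matched across wells. Reagent: K+/Tl+ depolarizing stimulus. Compound dosing: single-concentration screen. Times: 37 °C overnight plating, 90-min dark dye load, 20-min compound pretreatment. Technique: FluxOR Tl+ flux fluorescence.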
# hERG protect: shields human hERG channel from block by proarrhythmic agents | Q12809 | CHO-hERG, FluxOR thallium flux, dofetilide IC70 present | activation (rescue from dofetilide block), less the hit threshold, % at 10 µM | hit rate 0.51% among 310,000 | AID 1511;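 active means activation above the mean of controls blocked by dofetilide plus 5 SD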;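 further: thallium influx through hERG after potassium depolarization seen as dye fluorescence rise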
# KCNK9 inh: inhibitors of human KCNK9 two-pore domain potassium channel. Q9NPC2. HEK293 KCNK9, FluxOR thallium flux fluorescence; stronger effect = lower value. B-score at 10 µM. hit rate 1.2% among 310,000. AID 488922;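 active means ratio B-score over 3 SD below the library mean, with starting fluorescence within 5 SD of its mean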;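 further: negative B-score means less thallium flux so channel inhibition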
# KCNQ1 block: inhibitors of human KCNQ1 potassium channel | P51787 | CHO-K1 KCNQ1, FluxOR thallium flux fluorescence; stronger effect = higher value | B-score at 10 µM | hit rate 1.3% among 310,000 | AID 2642;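 active means compounds whose thallium flux B-score, printed positive for inhibition, exceeds three library SD while starting fluorescence stays within three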;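 further: channel opened by potassium depolarization with thallium stimulus after 20 min compound exposure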
# KCNQ1 inh valid: reconfirmed blocker of the human KCNQ1 potassium channel. shares compounds with KCNQ1 block. AID 588353. hit rate 93% among 1,600. inhibition, % at 10 µM. KCNQ1 cell line, FluxOR thallium flux fluorescence;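 active means primary screen active, with duplicate mean exceeding buffer control mean plus 3 SD of buffer wells, cut at about 28% in these data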;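 further: 0% = buffer control ratio and 100% = XE991 inhibitor control ratio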
# CHO KCNQ1 ctr: counter-screen for KCNQ1 inhibitors: effect in parental CHO cells; shares compounds with KCNQ1 block; parental CHO-K1, FluxOR thallium flux fluorescence ratio; stronger effect = lower value; zero means no signal rise above baseline; fluorescence ratio (Tl flux) at 10 µM; hit rate 21% among 1,600; AID 588366;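 active means mean of duplicate thallium-flux fluorescence ratios in parental host cells more than 5 SD below the buffer control mean, cut at about 0.38 in these data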;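 further: ratio is peak minus minimum fluorescence divided by baseline fluorescence; actives read low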
# KCNQ1 APC inh: blocks human KCNQ1 current in automated patch clamp | hit rate 20% among 490 | calls only at 10 µM | shares compounds with KCNQ1 block | KCNQ1-CHO cells;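 active means KCNQ1 current drop exceeding 3 SD of negative control wells, seen in both duplicate runs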;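 further: steady state current during a 2 s step from -80 to +40 mV; negative values mean current inhibition and positive values mean potentiation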
# KCNQ2 inh: selectivity of KCNQ1 inhibitors: inhibition of rat KCNQ2 channel; shares compounds with KCNQ1 block; KCNQ2 cells, FluxOR thallium flux fluorescence; inhibition, % at 10 µM; hit rate 71% among 1,600; AID 651746;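 active means mean percent inhibition of the KCNQ2 thallium signal more than 5 SD above the buffer-only control wells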;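 further: KCNQ2 expressed in CHO cells; 0% = buffer control wells and 100% = XE-991 inhibitor control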
# KCNQ1-KCNE1 inh: KCNQ1 inhibitor that also blocks human KCNQ1/KCNE1 channel; inhibition, % at 10 µM; shares compounds with KCNQ1 block; KCNQ1/KCNE1 cells, FluxOR thallium flux fluorescence; hit rate 77% among 1,600;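 active means mean percent inhibition of duplicate wells above the buffer-only control mean plus 3 SD of those controls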;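 further: 0% = buffer only wells and 100% = XE-991 inhibitor control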
# Target sequence (P51787 whole entry, looked up): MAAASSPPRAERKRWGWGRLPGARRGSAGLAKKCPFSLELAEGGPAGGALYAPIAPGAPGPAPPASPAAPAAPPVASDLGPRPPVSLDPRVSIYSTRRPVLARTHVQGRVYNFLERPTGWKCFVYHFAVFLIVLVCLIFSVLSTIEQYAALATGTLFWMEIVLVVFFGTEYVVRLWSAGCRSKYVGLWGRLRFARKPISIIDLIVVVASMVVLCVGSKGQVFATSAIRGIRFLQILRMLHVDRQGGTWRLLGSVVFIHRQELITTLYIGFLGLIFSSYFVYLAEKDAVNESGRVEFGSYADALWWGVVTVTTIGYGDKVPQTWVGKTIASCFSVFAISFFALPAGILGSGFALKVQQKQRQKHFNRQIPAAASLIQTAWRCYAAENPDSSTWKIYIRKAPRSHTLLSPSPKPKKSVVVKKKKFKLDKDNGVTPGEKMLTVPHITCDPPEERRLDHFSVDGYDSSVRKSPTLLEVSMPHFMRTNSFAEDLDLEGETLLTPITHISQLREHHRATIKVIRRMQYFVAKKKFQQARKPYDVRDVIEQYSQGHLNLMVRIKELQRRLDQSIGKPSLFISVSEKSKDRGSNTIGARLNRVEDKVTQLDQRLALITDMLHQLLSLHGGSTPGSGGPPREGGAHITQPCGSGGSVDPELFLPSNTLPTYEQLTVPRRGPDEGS
# KCNK9 block conf: human KCNK9 inhibitor confirmation; shares compounds with KCNK9 inh; HEK293 KCNK9 cells, FluxOR thallium flux fluorescence; inhibition, % at 10 µM; hit rate 43% among 4,900; AID 492992;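 active means thallium signal inhibited by more than 5 SD of the compound-free buffer control wells, on both duplicate plates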;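 further: 0% = assay buffer control wells without compound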
# Kir21 sel: selectivity of KCNK9 modulators against mouse Kir2.1; inhibition, % at 10 µM; Kir2.1 cells, FluxOR thallium flux fluorescence; hit rate 4% among 4,900; AID 492993; shares compounds with KCNK9 inh;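 active means thallium signal drop more than 5 SD beyond the mean of the no-compound control wells, seen in both duplicate plates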;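 further: signal is fluorescence rise after thallium addition divided by baseline fluorescence; plate controls were assay buffer only for no effect and full block by chlorpromazine control for full effect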
# KCNK9 uninduced: second check of KCNK9 modulator effects in non-induced HEK293 cells; shares compounds with KCNK9 inh; hit rate 40% among 4,900; FluxOR thallium flux; AID 492997; inhibition, % at 10 µM;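 active means thallium signal drop beyond 5 SD of the untreated control mean, on both duplicate plates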;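 further: plate controls were buffer only IC0 wells for no effect and SID17386958 at its maximal inhibitory level for full effect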
# KCNK3 confirm: confirmation of human KCNK3 two-pore domain potassium channel inhibitors; shares compounds with KCNK3 block; CHO-KCNK3 thallium flux, FluxOR fluorescence; 0% buffer, 100% carvedilol maximal block; ratio percent of control, % at 10 µM; hit rate 99% among 2,400; AID 651638;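 active means ratio percent of control, averaged over triplicates, above buffer control mean plus 5 SD, cut at about 64% in these data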;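 further: ratio is the fluorescence rise from min to max over baseline after thallium stimulus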
# KCNK3 noninduced: counter-screen for KCNK3 inhibitors: effect in non-induced cells; shares compounds with KCNK3 block; non-induced KCNK3 parental cells, FluxOR thallium flux; stronger effect = lower value; thallium flux ratio (lower = more inhibition) at 10 µM; hit rate 40% among 2,400; AID 651747;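 active means thallium flux ratio, averaged over three wells, more than 5 SD below the buffer control mean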;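 further: host cells are CHO cells without KCNK3 induction; ratio is peak minus trough fluorescence over baseline then normalized to buffer controls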
# Starred values were filed as active, the others as inactive; i = inactive; / = no result given; + = active, no number. Hits are enriched below; roughly 3.7% of the tested compounds scored in any of these assays.
SMILES,KCNK3 block,Kir21 block,KCNQ1 pot,hERG protect,KCNK9 inh,KCNQ1 block,KCNQ1 inh valid,CHO KCNQ1 ctr,KCNQ1 APC inh,KCNQ2 inh,KCNQ1-KCNE1 inh,KCNK3 confirm,KCNK3 noninduced,others
O=C(C(Cc1ccccc1)n1cccc1)N1CCN(c2cccc(Cl)c2)CC1 (stereo not given),-9.19*,-2.01,i,-5.7,i,8*,115.5*,0.329*,/,117.0%*,158.0%*,98.3*,0.144*,
Cc1ccc(Cl)cc1N1CCN(C(=O)c2cc3c(=O)n(C)c4ccccc4c3n2C)CC1,-16*,-0.74,i,-11.9,i,15*,119.5*,0.398,i,126.3%*,i,137.3*,i,
CCOC(=O)N1CCC(n2c(SCC(=O)Nc3ccccc3OC)nc3ccccc3c2=O)CC1,-8.91*,0.64,i,-7.9,i,6*,82.0*,0.379*,/,109.0%*,136.0%*,109.7*,0.151*,KCNK9 block conf=i;Kir21 sel=i;KCNK9 uninduced=i
CC1(C)CC(=O)C=C(NCCc2c[nH]c3ccccc23)C1,i,0.81,i,-5.0,i,i,/,/,/,/,/,/,/,
CC1CN(CCOCCOc2ccccc2-c2ccccc2)CC(C)O1 (stereo not given),i,-3.08,i,-7.7,i,i,/,/,/,/,/,/,/,
CCC(=O)Nc1cccc(NC(=O)c2ccc(C)c([N+](=O)[O-])c2)c1,i,-1.25,i,-21.8,i,i,/,/,/,/,/,/,/,
CCOC(=O)N1CCN(C(=O)c2ccc3c(=O)n(Cc4ccc(Cl)cc4)c(=S)[nH]c3c2)CC1,i,0.35,i,-12.7,i,i,/,/,/,/,/,/,/,
Cc1ccc(N/C(N)=N/c2nc(C)cc(N3CCCCC3)n2)c(C)c1,-11.6*,-2.85,i,-22.8,i,10*,91.0*,0.414,+,89.7%*,51.0%*,116.3*,i,
O=C(Oc1cccc(Nc2ncnc3ccccc23)c1)c1ccccc1Cl,-9.63*,1.64,i,-23.2,-8.97*,12*,139.5*,0.312*,/,131.0%*,+,139.0*,i,KCNK9 block conf=52.0%*;Kir21 sel=41.5%*;KCNK9 uninduced=44.0%*
O=S(=O)(Nc1ccccc1O)c1ccc(-c2ccccc2)cc1,-10.8*,-2.19,i,-10.8,i,15*,136.0*,0.39,i,94.0%*,76.5%*,120.0*,i,
COc1ccc(-c2cc(C(F)(F)F)nc(SCc3cccc(C(=O)O)c3)n2)cc1,i,-2.16,i,-16.1,i,i,/,/,/,/,/,/,/,KCNK9 block conf=i;Kir21 sel=i;KCNK9 uninduced=i
